Experimental data published in ChEMBL document CHEMBL4477204, “Tetrahydroisoquinoline-Derived Urea and 2,5-Diketopiperazine Derivatives as Selective Antagonists of the Transient Receptor Potential Melastatin 8 (TRPM8) Channel Receptor and Antiprostate Cancer Agents” (J Med Chem, 2016).
The source made the active and inactive calls. The calls are words filed in the database; no cut-off is given here.

Columns and labels:
[1] = molecular target: T1, Transient receptor potential cation channel subfamily M member 8 (Rattus norvegicus, UniProt Q8R455); experiment: Agonist activity at recombinant rat TRPM8 expressed in HEK293 cells assessed as increase in intracellular calcium accumulation by Fluo-4-AM probe-based spectrofluorimetric assay; assay type: cell-based
How it was run: (§1)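 HEK-293 cells stably expressing rat TRPM8 were loaded with Fluo-4-AM (4 µM, 0.02% Pluronic F-127) for 1 h at 25 °C in serum-free EMEM. They were then washed and suspended in Tyrode's buffer pH 7.4 in a stirred cuvette. [Ca2+]i fluorescence (ex 488/em 516 nm) was read before and after compound addition. Wild-type HEK-293 response was subtracted. Efficacy is expressed versus 4 µM ionomycin; EC50 comes from a sigmoidal fit.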

[2] = molecular target: T1, Transient receptor potential cation channel subfamily M member 8; experiment: Antagonist activity at recombinant rat TRPM8 expressed in HEK293 cells assessed as inhibition of icilin-induced intracellular calcium accumulation preincubated for 5 mins followed by icilin addition by Fluo-4-AM probe-based spectrofluorimetric assay; assay type: cell-based
How it was run: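 HEK-293 cells stably expressing the listed TRP channel (human TRPV1; rat TRPM8, TRPA1, TRPV2, TRPV3 or TRPV4) were Fluo-4-AM loaded (4 µM, 1 h, 25 °C) and suspended in Tyrode's buffer pH 7.4. Compound was added 5 min before agonist: icilin 0.25 µM (TRPM8), capsaicin 0.1 µM (TRPV1), AITC 100 µM (TRPA1), LPC 3 µM (TRPV2), thymol 100 µM (TRPV3), 4α-PDD 1 µM (TRPV4). Agonist alone was taken as 100%. IC50 from sigmoidal fit, at least triplicate.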

[3] = molecular target: Transient receptor potential cation channel subfamily M member 8 (Rattus norvegicus) (UniProt Q8R455); experiment: Agonist activity at recombinant rat TRPM8 expressed in HEK293 cells assessed as increase in intracellular calcium accumulation by Fluo-4-AM probe-based spectrofluorimetric assay relative to ionomycin; assay type: cell-based; how it was run: as §1
[4] = molecular target: Transient receptor potential cation channel subfamily M member 8 (Rattus norvegicus) (UniProt Q8R455); experiment: Agonist activity at recombinant rat TRPM8 expressed in HEK293 cells assessed as increase in intracellular calcium accumulation up to 10 uM by Fluo-4-AM probe-based spectrofluorimetric assay; assay type: cell-based; how it was run: as §1
in vitro = settings: C57BL/6, mouse, liver microsomes

T1 sequence (Q8R455 whole entry): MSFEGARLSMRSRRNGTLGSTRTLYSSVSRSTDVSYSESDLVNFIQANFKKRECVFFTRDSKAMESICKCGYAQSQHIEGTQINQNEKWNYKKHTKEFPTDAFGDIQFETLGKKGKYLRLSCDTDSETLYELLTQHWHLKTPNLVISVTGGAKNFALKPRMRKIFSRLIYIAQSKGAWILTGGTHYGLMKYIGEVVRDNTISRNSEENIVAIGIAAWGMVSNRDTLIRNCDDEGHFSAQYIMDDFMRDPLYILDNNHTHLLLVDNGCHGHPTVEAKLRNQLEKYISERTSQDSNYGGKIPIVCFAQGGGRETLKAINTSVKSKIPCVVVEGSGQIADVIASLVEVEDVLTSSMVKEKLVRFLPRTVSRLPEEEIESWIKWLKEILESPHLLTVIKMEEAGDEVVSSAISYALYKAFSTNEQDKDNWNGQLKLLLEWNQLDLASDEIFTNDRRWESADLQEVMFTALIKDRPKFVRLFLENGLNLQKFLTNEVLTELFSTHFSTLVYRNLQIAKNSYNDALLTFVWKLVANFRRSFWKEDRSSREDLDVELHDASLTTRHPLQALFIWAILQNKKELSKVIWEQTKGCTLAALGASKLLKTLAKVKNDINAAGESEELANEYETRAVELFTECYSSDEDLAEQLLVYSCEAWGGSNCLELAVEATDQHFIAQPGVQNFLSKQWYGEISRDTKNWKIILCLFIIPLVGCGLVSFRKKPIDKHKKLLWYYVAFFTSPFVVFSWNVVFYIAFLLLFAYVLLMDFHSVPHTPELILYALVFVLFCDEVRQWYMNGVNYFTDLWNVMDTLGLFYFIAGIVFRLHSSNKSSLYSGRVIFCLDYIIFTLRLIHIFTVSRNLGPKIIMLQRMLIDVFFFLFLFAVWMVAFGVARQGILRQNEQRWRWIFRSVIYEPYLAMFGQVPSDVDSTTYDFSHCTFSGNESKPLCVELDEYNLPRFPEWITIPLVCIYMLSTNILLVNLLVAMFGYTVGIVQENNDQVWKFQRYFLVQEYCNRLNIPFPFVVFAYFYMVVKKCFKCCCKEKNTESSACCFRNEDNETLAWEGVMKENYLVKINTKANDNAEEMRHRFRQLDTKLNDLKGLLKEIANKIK
Sequence of Transient receptor potential cation channel subfamily M member 8 (Rattus norvegicus) (Q8R455 whole entry, looked up): as the sequence (Q8R455 whole entry) above

Structure (SMILES)	EC50 ([1]; hek293)	IC50 [2] [µM]	Activity [3] [%]	EC50 ([1]; read-out: EC50) [µM]	Activity [4]	CLint scaled at 1 h, 3 µM (in vitro) [mL/min/kg]
CCC[C@H]1c2cc(OC)c(OC)cc2CCN1C(=O)N1CCc2cc(OC)c(OC)cc2[C@@H]1CCC (racemic)	Not Active	8.5				
COc1ccc(/C=C2\NC(=O)[C@@H]3Cc4cc(OC)c(OC)cc4[C@@H](c4ccccc4Cl)N3C2=O)cc1OC	Not Active	39.3				
COc1cc2c(cc1OC)[C@H](c1ccc([N+](=O)[O-])cc1)N(C(=O)N1CCc3cc(OC)c(OC)cc3[C@@H]1c1ccc([N+](=O)[O-])cc1)CC2 (racemic)		> 50	22.7	14.2	inactive	
CCC1c2cc(OC)c(OC)cc2CCN1C(=O)NCCc1ccc(OC)c(OC)c1 (configuration not stated)	Not Active	> 50				
COc1cc2c(cc1OC)C(c1ccc([N+](=O)[O-])cc1[N+](=O)[O-])NCC2 (racemic)	Not Active	> 50				
COc1cc2c(cc1OC)[C@H](c1cccc(-c3cccc([N+](=O)[O-])c3)n1)N(C(=O)N1CCc3cc(OC)c(OC)cc3[C@@H]1c1cccc(-c3cccc([N+](=O)[O-])c3)n1)CC2 (racemic)	Not Active	43.7				
COc1cc2c(cc1OC)[C@H](c1ccc3ccccc3c1)N(C(=O)N1CCc3cc(OC)c(OC)cc3[C@@H]1c1ccc3ccccc3c1)CC2 (racemic)	Not Active	> 50				
COc1cc2c(cc1OC)[C@@H](c1ccc(Oc3ccc([N+](=O)[O-])cc3)cc1)N(C(=O)N1CCc3cc(OC)c(OC)cc3[C@@H]1c1ccc(Oc3ccc([N+](=O)[O-])cc3)cc1)CC2	Not Active	> 50				
COc1ccc(CCNC(=O)N2CCc3cc(OC)c(OC)cc3C2c2ccccc2Cl)cc1OC (racemic)	Not Active	46.1				
COc1cc(C[C@@H]2NC(=O)[C@@H]3Cc4c(OC)c(C)c(OC)c(OC)c4[C@H](/C=C/c4ccccc4)N3C2=O)c(OC)c(C)c1OC (racemic)		3.2	26.6	20.8	inactive	
COc1cc2c(cc1OC)C(c1ccc(Cl)cc1)NCC2 (racemic)	Not Active	> 50				
COc1cc2c(cc1OC)C(c1cccc(-c3cccc([N+](=O)[O-])c3)n1)NCC2 (racemic)	Not Active	> 50				
COc1cc2c(cc1OC)[C@@H](c1ccc(C(F)(F)F)cc1)N(C(=O)N1CCc3cc(OC)c(OC)cc3[C@@H]1c1ccc(C(F)(F)F)cc1)CC2	Not Active	10.6				
CCC1c2cc(OC)c(OC)cc2CCN1C(=O)NCCc1cc(OC)c(OC)cc1C(CC)S(=O)(=O)c1ccc(C)cc1 (configuration not stated)		> 50	15.3	26.1	inactive	
COc1cc2c(cc1OC)[C@H](c1ccc(C(F)(F)F)cc1)N(C(=O)N1CCc3cc(OC)c(OC)cc3[C@@H]1c1ccc(C(F)(F)F)cc1)CC2 (racemic)	Not Active	0.18				10.1
COc1ccc(CCNC(=O)N2CCc3cc(OC)c(OC)cc3C2c2ccc(Br)cc2)cc1OC (configuration not stated)	Not Active	48.2				
COc1cc2c(cc1OC)[C@H](c1cccc([N+](=O)[O-])c1)N(C(=O)N1CCc3cc(OC)c(OC)cc3[C@@H]1c1cccc([N+](=O)[O-])c1)CC2 (racemic)	Not Active	44.4				
COc1ccc(CCNC(=O)NCCc2ccc(OC)c(OC)c2)cc1OC	Not Active	> 50				

Structure (SMILES)	EC50 ([1]; hek293)	IC50 [2] [µM]	Activity [3] [%]	EC50 ([1]; read-out: EC50) [µM]	Activity [4]	CLint scaled at 1 h, 3 µM (in vitro) [mL/min/kg]
COc1c(C)c(OC)c(OC)c2c1C[C@H]1C(=O)N3[C@@H](Cc4c(OC)c(C)c(OC)c(OC)c4[C@@H]3/C=C/c3ccccc3)C(=O)N1[C@H]2/C=C/c1ccccc1 (racemic)	Not Active	8.8				
COc1ccc(CCNC(=O)N2CCc3cc(OC)c(OC)cc3C2c2ccccc2)cc1OC (configuration not stated)	Not Active	1.2				39.6
COc1ccc(CCNC(=O)N2CCc3cc(OC)c(OC)cc3C2c2ccc(Cl)cc2)cc1OC (configuration not stated)	Not Active	31.7				
COc1cc2c(cc1OC)[C@H](c1ccc([N+](=O)[O-])cc1[N+](=O)[O-])N(C(=O)N1CCc3cc(OC)c(OC)cc3[C@@H]1c1ccc([N+](=O)[O-])cc1[N+](=O)[O-])CC2 (racemic)	Not Active	> 50				
COc1ccc(/C=C2\NC(=O)[C@@H]3Cc4cc(OC)c(OC)cc4[C@@H](c4ccccc4)N3C2=O)cc1OC		12.8	14.7	15.9	inactive	
COc1ccc(CCNC(=O)N2CCc3cc(OC)c(OC)cc3C2c2cccc([N+](=O)[O-])c2)cc1OC (configuration not stated)	Not Active	> 50				
COc1cc2c(cc1OC)[C@@H](c1ccc(F)cc1)N(C(=O)N1CCc3cc(OC)c(OC)cc3[C@@H]1c1ccc(F)cc1)CC2	Not Active	> 50				
COc1ccc(OC)c(C[C@@H]2NC(=O)[C@@H]3Cc4c(OC)ccc(OC)c4[C@@H](/C=C/c4ccccc4)N3C2=O)c1 (racemic)	Not Active	30.6				
COc1cc2c(cc1OC)[C@H](c1ccccc1Cl)N(C(=O)N1CCc3cc(OC)c(OC)cc3[C@@H]1c1ccccc1Cl)CC2 (racemic)	Not Active	19.8				52.9
COc1ccc(/C=C2\NC(=O)[C@@H]3Cc4cc(OC)c(OC)cc4[C@@H](c4ccc(Br)cc4)N3C2=O)cc1OC	Not Active	42.4				
COc1cc2c(cc1OC)[C@H](c1ccc(Br)cc1)N(C(=O)N1CCc3cc(OC)c(OC)cc3[C@@H]1c1ccc(Br)cc1)CC2 (racemic)	Not Active	2.2				19.1
COc1cc2c(cc1OC)[C@H](c1ccc(Oc3ccc([N+](=O)[O-])cc3)cc1)N(C(=O)N1CCc3cc(OC)c(OC)cc3[C@@H]1c1ccc(Oc3ccc([N+](=O)[O-])cc3)cc1)CC2 (racemic)	Not Active	> 50				
COc1ccc(/C=C2\NC(=O)[C@@H]3Cc4cc(OC)c(OC)cc4[C@@H](c4cccc([N+](=O)[O-])c4)N3C2=O)cc1OC	Not Active	35.2				
COc1cc2c(cc1OC)C(c1ccc(C(F)(F)F)cc1)N(C(C)=O)CC2 (configuration not stated)	Not Active	> 50				
COc1cc(C[C@@H]2NC(=O)[C@H](Cc3cc(OC)c(OC)c(C)c3OC)NC2=O)c(OC)c(C)c1OC (racemic)	Not Active	> 50				
CCCC1c2cc(OC)c(OC)cc2CCN1C(=O)NCCc1ccc(OC)c(OC)c1 (configuration not stated)	Not Active	> 50				
COc1cc2c(cc1OC)C(c1cccc(-c3cccc([N+](=O)[O-])c3)n1)=NCC2	Not Active	22.9				
